Data on 59 compounds can be found in PubChem BioAssay AID504383 (The Scripps Research Institute Molecular Screening Center, 2011).

In all, about 2,500 compounds went through this assay and about 1,200 (48%) were called active. So high a share suggests a set chosen from earlier hits. This is one part of the list. Values without a mark were called inactive.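 Rule for the calls: active = mean activation above the low control average plus 3 SD, as set in the primary screen (cut at about 12% in these data); inactive = the rest.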

This assay concerns the target Troponin I, cardiac muscle (Homo sapiens) + Troponin T, cardiac muscle (Homo sapiens) + Troponin C, slow skeletal and cardiac muscles (Homo sapiens) (UniProt P19429+P45379+P63316). Nature of the assay: cardiac RTF calcium sensitivity activators, confirmation, biochemical, IANBD-TnC fluorescence, triplicate (AID 504383).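 Note: 0% = DMSO at 0.472 mM calcium and 100% = DMSO at 2.9 mM calcium.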 Conditions: IANBD-labeled cardiac RTF, Ca2+ sensitivity fluorescence; at 7.2 µM; stronger effect = higher value; scaled from EC20 to saturating calcium; tested at EC20 calcium, 0.472 mM. Summed up: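 material = labelled regulated thin filaments | probe or stimulus = Ca2+ 0.472 mM, EC20 level | dosing = single nominal compound dose of 7.2 µM | schedule = 15 min at 25 °C | signal = fluorescence intensity of labelled filaments | evaluation = fluorescence gain scaled between EC20 and EC100 calcium controls | benchmarks = low control EC20 calcium, high control EC100 calcium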
As to `O=c1c2ccccc2nc(SCc2nc(-c3ccccc3)no2)n1-c1ccc(F)cc1`, the activation is 2.61%. For `COc1ccc(-c2csc(N3CCN(c4cc5c(cc4Cl)nc(-c4ccncc4)n5CCOCCO)CC3)n2)cc1`, the activation was 2.85%.

In the case of `CC(=O)Nc1sc(/C(C#N)=C\c2cccc(Cl)c2)nc1-c1ccc(C)cc1`, the activation is 49.1% (active). As for `O=C1CC(c2cccc(Oc3ccccc3)c2)NC(=O)N1` (centres undefined), the activation was 6.43%. `COc1ccc(N/C=C\C(=O)c2ccc(Br)cc2)cc1OC`: the activation is 59.4% (active). Consider `CCOC(=O)CSc1nc2c(c(=O)n(C)c(=O)n2C)n1Cc1ccccc1F`, for which the activation is 1280% (active). The figure for `Cc1c(/C=N/O)c2ccccn2c1C=O` is 8.72%; for `O=c1[nH][nH]c(C(F)(F)F)c1C=Nc1cccc(Cl)c1` it is 60% (active); for `CNc1c2cccc(C)c2nc2c(C(=O)NCCN(C)C)cccc12` it is 0.42%. For `COC(=O)c1cc(NC(=O)c2ccccc2)c(=O)oc1/C=C/Nc1ccc(Oc2ccccc2)cc1` the value was 47.1% (active); for `COC(=O)c1ccccc1NC(=O)[C@@H]1CCC(=O)N1C1OC(=O)c2c1ccc(OC)c2OC` (some centres undefined), 3.55%. `C=CCn1c(=O)c(C(=O)NCCNCC)c(O)c2ccccc21`: the activation was 12.4% (active). Take `CC(O)Cc1cn([C@@H](CCCCN)C(=O)N2CCNCC2)nn1` (some centres undefined): the activation was 2.6%.

As for `C[C@H](CO)N1C[C@H](C)[C@@H](CN(C)C(=O)Nc2ccc(F)cc2)Oc2ccc(NS(C)(=O)=O)cc2C1=O`, the activation is 9.89%.

As to `Cc1noc(C)c1C(=O)Nc1nc2ccccc2s1`, the activation was 28.4% (active). Consider `CCCCCOc1ccc(CN2CCOCC2)cc1Cl`, for which the activation was 74.8% (active).

Regarding `O=c1c(/C=N/Nc2ccccc2)c(Sc2nnnn2-c2ccccc2)nc2ccccn12`, the activation is 2.36%.

For the compound `N#C/C(=C\c1ccc(N2CCOCC2)o1)c1nc2ccccc2[nH]1`, the activation is 29.6% (active).

In the case of `CN1CCc2c(sc3c2C(=O)NC(c2ccco2)N3)C1` (centres undefined), the activation is 1.53%. On to `O=C(COc1ccc(Cl)cc1[N+](=O)[O-])N1CCCCC1`, for which the activation was 48.7% (active). For `O=C(Nc1cc2c3c(c1)CC(=O)N3CCC2)C1CC1` the value was 10.7%; for `CN(/N=C/c1ccc(O)cc1O)c1ncc(C(F)(F)F)cc1Cl`, 6.15%. As to `Cc1cccc(C)c1-n1c(C)nn(-c2ncc(C(F)(F)F)cc2Cl)c1=O`, the activation was 2.27%. For the compound `O=C(O)[C@@H]1[C@H]2C[C@H]3c4[nH]c5ccccc5c4CCN3C[C@@H]2CC[C@@H]1O`, the activation is 1.98%. The figure for `N#C/C(=C\c1c[nH]c2ccccc12)C(=O)Nc1ncc(Cc2ccc(Cl)cc2Cl)s1` is 30.3% (active); for `Cc1ccc(C)c(NC(=O)COC(=O)Cc2ccsc2)c1` it is 12.3% (active); for `CCCn1c(N2CCN(CC(=O)c3c[nH]c4ccccc34)CC2)nc2c1c(=O)[nH]c(=O)n2C` it is 8.31%. For `Nc1cnccc1C(=O)O` the value was 26% (active); for `C[C@@H](C(=O)N1CCNCC1)n1cc(CCCN=C(N)N)nn1`, 107% (active); for `Cc1ccc(C(=O)COC(=O)C2CCC2)cc1`, 9.89%.

As for `Cn1cc(Cl)c(-c2nc3ccccc3[nH]2)n1`, the activation is 20.4% (active).

For `Cc1cccc(C)c1OCC(C)N` (centres undefined), the activation is 15.2% (active). Consider `Cc1ccc(S(=O)(=O)N2CC(C(=O)O)=CC[C@H]2c2ccc(Cl)cc2)cc1`, for which the activation is 4.74%. Consider `CN1Cc2c(N)cccc2C(c2ccccc2)C1` (centres undefined), for which the activation was -1.03%. On to `COc1ccc(C2=NS(=O)(=O)N(C)C(C(=O)NC3CCCC3)=C2)cc1`, for which the activation is -1.79%.

Consider `CN1CCN(c2nc3c(c(=O)n(C)c(=O)n3C)n2Cc2ccccc2F)CC1`, for which the activation was 5.62%. The figure for `Nc1c(C(=O)C2CC2)sc2nc(-c3cccs3)cc(C(F)(F)F)c12` is 18.1% (active); for `O=C(NC(=S)NCC1CCCO1)C(c1ccccc1)c1ccccc1` (centres undefined) it is 12.2% (active); for `COc1cc(/C=C/C(O)=C/C(=O)/C=C/c2ccc(O)cc2)ccc1O` it is 8.41%. The figure for `O=C(NCC(=O)N(CC1CCCO1)C1(C(=O)NC2CCCCC2)CCCCC1)c1ccccc1` (centres undefined) is 8.78%; for `COc1ccc(C2C(C(C)=O)=C(C)N=c3s/c(=C\c4cc(C)n(C)c4C)c(=O)n32)c(OC)c1` (centres undefined) it is 15% (active); for `Cc1ccc2c(c1)c(/C=C/c1cc[n+](C)cc1)c(C)n2C` it is 11%.

With `CCOC(=O)C1CCCN(C(=O)C2c3ccccc3Oc3ccccc32)C1` (centres undefined), the activation is -3.14%. Regarding `CC(=O)Nc1sc2c(c1-c1nc3ccccc3s1)CN(C(C)C)CC2`, the activation is 3.29%. In the case of `CCc1ccc(NC(=O)C2CCN(S(=O)(=O)c3ccc4[nH]c(=O)ccc4c3)CC2)cc1`, the activation was 12.1% (active). As for `O=C(Nc1ccccc1C(=O)N/N=C/c1ccco1)c1ccc(F)cc1`, the activation was 10.3%. The figure for `C=CCNC(=O)c1cccc2c1C(=O)c1ccc(N3CCCC3)cc1S2(=O)=O` is 6.98%; for `O=C1/C(=C/C=C/c2ccccc2)Oc2c1ccc(O)c2CN1CCN(CCO)CC1` it is 126% (active); for `O=C(c1ccc(Cl)cc1)n1cnc2ccccc21` it is 7.26%.

In the case of `O=C1CCC(=O)N1CC(O)COc1ccccc1` (centres undefined), the activation was 255% (active). On to `N#CC1=C(N)SC(N)=C(C#N)C1CCc1ccccc1`, for which the activation is 0.43%. The figure for `CCN1C(=O)[C@@H]2[C@@H](c3ccc(-c4cccc(Cl)c4)cc3)N3CCC[C@@]3(C(=O)OC)[C@@H]2C1=O` is 14% (active); for `N#CC1(C#N)CC(C=O)=C(N)C1(C#N)CC(=O)c1ccc(F)cc1` (centres undefined) it is 18.1% (active); for `CCCc1ccc(OCc2ccc(C(=O)NN)o2)c(OC)c1` it is 7.64%. In the case of `CCCCCCCCOc1ccc(C2OC34CCCCC3C(C#N)(C#N)C2(C#N)C(=N)O4)cc1` (centres undefined), the activation is 17.2% (active).

Regarding `CCOC(=O)c1ccc(N2C(=O)C3C(C2=O)C(C(=O)c2ccc(Cl)cc2)N2CCCC32)cc1` (centres undefined), the activation is 12.8% (active). As for `CN1C(=CC=C2C=C(I)C(=O)C(I)=C2)C(C)(C)c2ccccc21`, the activation was 4.78%. For `Cc1ccc(S(=O)(=O)/N=C2/NC(=O)/C(=C/c3cc([N+](=O)[O-])ccc3O)S2)cc1` the value was 4.75%; for `COc1cc(/C=C2\SC(=O)NC2=O)ccc1Oc1ccc([N+](=O)[O-])cn1`, 81% (active).
